From publication PMC9939723 (Redox Biology, 2023)
pIC50: −log10 of the molar value. Several values for one entry are separate records, joined by “and”; a condition that tells them apart may be missing. Identical values can stand only once. Like-named read-outs stand apart in the source and are kept apart here.

Columns and labels:
[1] = test system: carbapenem-resistant Acinetobacter baumannii (CRAB); test: MIC by microbroth dilution against CRAB; assay type: cell-based; settings: 24 h incubation
In short: (§1)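 Broth microdilution per CLSI guidelines in 96-well plates. Incubated 37 °C for 24 h, then read on a microplate reader.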

[2] = test system: carbapenem-resistant Klebsiella pneumonia (BAA-1705); test: MIC by microbroth dilution against CRKP; assay type: cell-based; settings: 24 h incubation
In short: as §1

TrxR in CRAB = TrxR in CRAB (Acinetobacter baumannii, UniProt A0A0G4QN87); test: Cellular TrxR activity assay; assay type: cell-based; settings: read-out: IC50 inhibition of TrxR activity in CRAB; 2 h treatment of bacteria
In short: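 Cultures at OD600 0.4–0.6 exposed to 0, 0.5, 1, 2, 5, 10, 20 μM for 2 h. Pellets washed three times in PBS and normalised to OD600 0.7 ± 0.02. TrxR assayed with a kit: NADPH-driven DTNB reduction, 2-vinylpyridine added to block GSH, activity from the rate of TNB increase at 412 nm on a plate reader.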

[3] = test system: carbapenem-resistant Pseudomonas aeruginosa (BAA-2108); test: MIC by microbroth dilution against CRPA; assay type: cell-based; settings: 24 h incubation
In short: as §1

CRAB-induced peritonitis = test: Murine peritonitis infection model; assay type: in vivo, BALB/c mice
In short: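 Male (n = 8/group) and female (n = 12/group) BALB/c mice, 18–22 g, infected i.p. with 200 μL CRAB (1 × 10^9 cfu/mL). Single i.p. dose of 5 mg/kg given 1 h post-infection; PBS as control. Survival followed for 72 h. Experiment repeated three times.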

purified rat liver TrxR = target: T1, purified rat liver TrxR (Rattus norvegicus, UniProt O89049); settings: read-out: IC50 purified TrxR activity; previous report ref 38; cited from earlier work
T1 sequence (O89049 1-499): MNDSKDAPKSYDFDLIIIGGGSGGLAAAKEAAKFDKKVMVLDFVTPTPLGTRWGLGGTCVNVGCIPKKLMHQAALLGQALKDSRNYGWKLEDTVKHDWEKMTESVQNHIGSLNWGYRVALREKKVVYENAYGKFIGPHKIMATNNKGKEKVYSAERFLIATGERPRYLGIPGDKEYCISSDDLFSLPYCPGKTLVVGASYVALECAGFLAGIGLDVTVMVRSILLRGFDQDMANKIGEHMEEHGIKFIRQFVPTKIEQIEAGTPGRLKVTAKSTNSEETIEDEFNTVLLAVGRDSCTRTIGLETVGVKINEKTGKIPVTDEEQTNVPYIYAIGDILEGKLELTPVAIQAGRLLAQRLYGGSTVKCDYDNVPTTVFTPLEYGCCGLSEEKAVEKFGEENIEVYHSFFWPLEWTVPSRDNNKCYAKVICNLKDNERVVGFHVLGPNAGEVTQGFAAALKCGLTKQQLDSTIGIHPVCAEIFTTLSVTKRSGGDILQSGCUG

CRAB = test: Checkerboard microdilution assay, antibiotic with gold complexes; assay type: cell-based, Acinetobacter baumannii; settings: for FIC index / MIC of antibiotic: CRAB; for MIC: Acinetobacter baumannii; for MIC of antibiotic: antibiotic alone
In short: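 Checkerboard in 96-well plates. Inoculum diluted per the CLSI broth microdilution method. Gold complex 0–20 μM crossed with antibiotic 0–240 μM. Growth inhibition read as OD600 on a plate reader.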

[4] = test system: carbapenem-resistant Escherichia coli (BAA-2140); test: MIC by microbroth dilution against CREco; assay type: cell-based; settings: 24 h incubation
In short: as §1

TrxB expression in CRAB = test: TrxB expression by qPCR; assay type: cell-based, Acinetobacter baumannii; settings: 2 h
In short: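 Bacteria at initial OD600 0.4–0.5 exposed to compound and shaken 2 h at 37 °C. Total RNA extracted with a kit (lysis buffer, chloroform). TrxB mRNA measured by qPCR with 16S as internal control, 2^−ΔΔCt method, in triplicate.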

[5] = test system: vancomycin-intermediate Staphylococcus aureus (ATCC 700699); test: MIC by microbroth dilution against VISA; assay type: cell-based; settings: 24 h incubation
In short: as §1

TrxR in CRAB, sequence (A0A0G4QN87 1-315): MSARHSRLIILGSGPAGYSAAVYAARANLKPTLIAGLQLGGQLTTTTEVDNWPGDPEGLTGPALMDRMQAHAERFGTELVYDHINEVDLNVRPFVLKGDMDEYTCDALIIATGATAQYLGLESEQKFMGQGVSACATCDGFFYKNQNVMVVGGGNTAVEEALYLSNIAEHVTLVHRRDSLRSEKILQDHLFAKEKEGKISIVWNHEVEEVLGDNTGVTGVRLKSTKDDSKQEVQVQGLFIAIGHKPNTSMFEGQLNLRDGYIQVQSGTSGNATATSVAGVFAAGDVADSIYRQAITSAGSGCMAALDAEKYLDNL

Compound	MIC CRAB [1]	MIC CRKP [2]	pIC50 (TrxR in CRAB)	MIC CRPA [3]	mice surviving to 34 h (CRAB-induced peritonitis; female BALB/c, n = 12, i.p. 5 mg/kg 1 h after infection)	mice surviving to 24 h (CRAB-induced peritonitis; male BALB/c, n = 8, single i.p. 5 mg/kg 1 h after infection)	pIC50 (purified rat liver TrxR)	FIC index (CRAB; gold complex in combination with cefotaxime)	FIC index (CRAB; gold complex in combination with imipenem)	MIC CREco [4]	expression of TrxB (mRNA) (TrxB expression in CRAB)	MIC VISA [5]	MIC (CRAB; read-out: MIC of cefotaxime in the presence of H7) [µM]	MIC (CRAB; read-out: MIC of cefotaxime in the presence of H8) [µM]	MIC of antibiotic (CRAB) [µM]
CC(=O)OC[C@H]1O[C@@H]([S-])[C@H](OC(C)=O)[C@@H](OC(C)=O)[C@@H]1OC(C)=O.CCP(CC)CC.[Au+] [Auranofin]	20 μM and 13.56 μg/mL	40 μM and 27.12 μg/mL	5.20	40 μM and 27.12 μg/mL	seven of the twelve mice	four of the eight mice	7.08	0.625	0.75	40 μM and 27.12 μg/mL	no effect	0.34 μg/mL and 0.5 μM	–	–	–
CO/N=C(\C(=O)N[C@@H]1C(=O)N2C(C(=O)O)=C(COC(C)=O)CS[C@H]12)c1csc(N)n1 [Cefotaxime]	–	–	–	–	–	–	–	–	–	–	–	–	30	30	240
C[C@@H](O)[C@H]1C(=O)N2C(C(=O)O)=C(SCCN=CN)C[C@H]12 [Imipenem]	–	–	–	–	–	–	–	–	–	–	–	–	–	–	240
